Results collected from several papers.
Target: Tyrosine-protein kinase SYK (SYK, Homo sapiens, UniProt P43405)

| Compound | assay | conditions | remaining binding |
| --- | --- | --- | --- |
| c1cnn2ncc(-c3ccnc(N4CCC45COC5)n3)c2c1 | binding | 1 µM | 99% |
| O=C(c1ccc(Nc2ncc(Cl)c(-c3ccc(Cl)s3)n2)cc1)N1CCC(N2CCCC2)CC1 | binding, competition with immobilised ligand | 1 µM | 43% |
| Nc1ncc2c(n1)-c1c([nH]c3ccc(C#CC4CC4)cc13)CCCC2 | binding, competition with immobilised ligand | 1 µM | 100% |
| COc1ccc2c(c1)O[C@H](c1ccc(OC)c(OC)c1)C[C@@H]2NC(=O)C1(c2ccc3c(c2)OC(F)(F)O3)CC1 | cell-free assay, competition with immobilised ligand | 1 µM | 100% |
| COc1cnc(Nc2cccc(S(N)(=O)=O)c2)nc1N1CCN(c2ccccc2)C(=O)C1 | binding, competition with immobilised ligand | 1 µM | 100% |
| CCN1CCN(Cc2ccc(C(=O)Nc3ccc(C)c(Oc4ccc5c(c4)CC(=O)N5)c3)cc2C(F)(F)F)CC1 | binding, competition with immobilised ligand | 1 µM | 100% |
| Cc1cc(-n2nc(Cc3cc(F)cc(C(F)(F)F)c3)nc2C)ccc1C(N)=O | cell-free assay, competition with immobilised ligand | 1 µM | 87% |
| C[C@@H]1CCN(c2nccc(-c3cnn4ncccc34)n2)C1 | binding | 1 µM | 84% |
| O=C(Nc1c[nH]nc1C(=O)NC1CCNCC1)c1cc(F)cc(F)c1 | binding, competition with immobilised ligand | 1 µM | 100% |
| O=C(c1ccc(Nc2nccc(-c3cc4ccccc4s3)n2)cc1)N1CCC(N2CCCC2)CC1 | binding, competition with immobilised ligand | 1 µM | 31% |
| CC1CCCN1c1nccc(-c2cnn3ncccc23)n1 (centres unmarked) | binding | 1 µM | 100% |
| Cc1cc(NC(=O)c2cccc(S(F)(F)(F)(F)F)c2)cc(-n2ccn3nc(-c4cccnc4)cc23)c1 | cell-free assay, competition with immobilised ligand | 1 µM | 95.5% |
| O=C(NCCCN1CCOCC1)c1ccc(Nc2nccc(-c3cc4ccccc4s3)n2)cc1 | binding, competition with immobilised ligand | 1 µM | 17% |
| COc1ncc2cc3ccccc3nc2c1C#N | cell-free assay, competition with immobilised ligand | 5 µM | 98% |
| N[C@H]1CCN(c2nccc(-c3cnn4ncccc34)n2)C1 | binding | 1 µM | 81% |
| CCc1ccccc1C(=O)Nc1n[nH]c2c(C)c(F)c(C3C(C#N)=C(C)N(C)C(C)=C3C#N)cc12 | cell-free assay, competition with immobilised ligand | 1 µM | 100% |
| CN(CCCC(F)(F)F)c1nccc(-c2cnn3ncccc23)n1 | binding | 1 µM | 76% |
| CO[C@H]1CC[C@H](CNc2ccc(S(=O)(=O)NC(=O)c3ccc(N4CCN(CC5=C(c6ccc(Cl)cc6)CC(C)(C)CC5)CC4)cc3Oc3cnc4[nH]ccc4c3)cc2[N+](=O)[O-])CC1 | cell-free assay, competition with immobilised ligand | 1 µM | 62% |
| CN(c1nccc(-c2cnn3ncccc23)n1)C1CC1 | binding | 1 µM | 100% |
| CN(C)c1ncnc(-c2ccc3nc(Nc4cc(CN5CCN(C(=O)CC(F)(F)F)CC5)ccn4)[nH]c3c2)c1Cl | cell-free assay, competition with immobilised ligand | 1 µM | 96% |
